HCT116 PTEN-null: growth suppressors of cells with PTEN tumor suppressor deletion; HCT116 PTEN-null viability, CellTiter-Glo, 60 h; stronger effect = lower value; viability, % at 10 µM; 1.2% of 140,000 active;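 active = viability at or below a set limit, 4 SD under the median of all tested compounds, cut at about 3.7% in these data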;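 also: PTEN knockout HCT116 line with beta catenin targeted HCT116 as companion control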
HUVEC inhibit: inhibitors of human endothelial cell proliferation | HUVEC proliferation, CellTiter-Glo luminescence, 72 h; stronger effect = lower value | viability, % at 10 µM (by protocol) | 1.1% of 86,000 active;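 active = viability at or below 30%; inactive = viability above 30%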;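 also: 100% = median luminescence of DMSO-only cell control wells on each plate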
bCat KO growth: beta-catenin-lacking colon tumor cell growth suppression; viability, % at 10 µM; HCT116 beta-catenin knockout viability, CellTiter-Glo, 60 h; stronger effect = lower value; 1.5% of 140,000 active;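 active = viability at or under a set limit, the compound median less 4 SD, cut at about 6% in these data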;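 also: 0% = Hyamine 1622 control at 20 µM and 100% = untreated cell control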
Lung fibro prol: blocks proliferation of human lung fibroblasts; 1.1% of 85,000 active; viability, % at 10 µM; LL 47 human lung fibroblast viability, ATP luminescence; stronger effect = lower value;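 active = viability at or below 50% in the single dose screen; inactive = viability above 50%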;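 also: compound exposure lasted 72 h before the ATP readout; 100% = median luminescence of untreated cell-only wells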
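test system = LL 47 human lung fibroblasts | amount = 1,150 fibroblasts seeded per well | medium = 15% FBS in IMEM | times = overnight cell rest, 72 h compound treatment at 37 °C | measured by = CellTiter-Glo luminescence measuring cellular ATP | read-out = viability percentage against median untreated-cell control | benchmarks = cell-only wells, no compound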
H69AR inhibit: blocks growth of human H69AR lung tumor cells. viability, % at 10 µM. AID 598. 6% of 85,000 active. H69AR lung tumor viability, ATP luminescence, 72 h; stronger effect = lower value;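 active = viability at or below 40%; inactive = viability above 40%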;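 also: multidrug resistant small cell line overexpressing MRP-1 efflux transporter; 100% = mean luminescence of untreated control wells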
Numbers without * were called inactive; nt = not tested or not shown. Shown is part of a subset that was picked to be rich in hits.

SMILES	HCT116 PTEN-null	HUVEC inhibit	bCat KO growth	Lung fibro prol	H69AR inhibit
CCCn1ncc(OC)c(Cl)c1=O	107.5	nt	92.4	nt	nt
CC(NC(=O)c1ccc(Br)cc1)c1ccccc1 (stereo not given)	87.8	nt	84.1	nt	nt
CCC1CCCCN1C(=O)CSc1nnc(-c2c[nH]c3ccccc23)o1 (stereo not given)	79.5	108.5	75.2	93.4	34.5*
Cn1c(Cl)c(/C=N/OC(=O)c2ccc(Cl)cc2)c2ccccc21	111.5	nt	99.4	nt	nt
COc1ccc(NC(=O)COn2nnc3ccc(Cl)cc32)cc1OC	82.9	92.9	88.5	85.5	39.3*
CC(C)n1cc(/C=C(\C#N)S(=O)(=O)c2ccccc2)c2ccccc21	96.2	85.7	89.0	92.0	33.7*
CC1=C(C(=O)Nc2ccccc2)C(c2ccncc2)C(C#N)=C(SCC(=O)Nc2ccccc2)N1 (stereo not given)	93.2	90.8	86.6	102.4	10.8*
Cc1c(/C=C(\C#N)c2nn(-c3ccccc3)c(N)c2C#N)c2ccccc2n1Cc1ccc(F)cc1	57.3	36.4	58.8	65.0	9.6*
Cc1nn(-c2ccccc2)c2nc(-c3ccncc3)cc(C(=O)NCc3ccco3)c12	53.7	69.8	60.3	92.3	31.3*
CCC(C)Sc1nc2c([nH]c3ccccc32)c(=O)n1C (stereo not given)	75.4	92.0	78.6	84.5	55.3
CCc1nnc(NC(=O)c2ccc(S(=O)(=O)N(CC(C)C)CC(C)C)cc2)o1	17.9	47.0	23.3	57.0	25.1*
COc1ccc(-n2ncc3c(N4CCCCC4)ncnc32)cc1	75.5	65.9	75.5	81.9	38.9*
Cc1onc(-c2ccccc2Cl)c1C(=O)Nc1ncn[nH]1	99.1	nt	100.9	nt	nt
CC(C)OC(=O)c1nn2c(C(F)(F)F)cc(-c3ccc(Br)o3)nc2c1Br	95.0	76.7	94.6	75.8	35.4*
COc1ccc(NC(=O)N(CCC(C)C)C(C)c2ccccn2)c(OC)c1 (stereo not given)	98.1	84.8	94.7	105.2	98.3
O=C(CN1CCCC(O)C1)N1c2ccccc2Sc2ccc(C(F)(F)F)cc21 (stereo not given)	91.3	96.7	93.8	95.1	108.7
NC(=O)C(CC(=O)O)NC(=O)[C@@H]1CCCNc2c(I)cc([N+](=O)[O-])cc2C(=O)N[C@@H](CO)C(=O)N[C@@H](Cc2ccc(O)cc2)C(=O)N1 (stereo not given in full)	96.5	nt	99.4	nt	nt
CC1(C)N=C(SCC(=O)Nc2ccc(Cl)cc2)C(c2ccc(Cl)cc2)=N1	35.6	77.3	45.8	94.5	8.4*
COc1ccccc1C1c2c(oc3ccc(Cl)cc3c2=O)C(=O)N1c1cc(C)on1 (stereo not given)	nt	42.1	nt	35.7*	39.6*
O=C(Nc1cccc(Cl)c1)Nc1nnc(CSCCOc2ccc(Cl)cc2)s1	5.6	nt	4.2*	nt	nt
O=C(CNCc1ccc(Cl)cc1)NCc1ccco1	95.9	nt	91.8	nt	nt
Cc1ccccc1CSc1nc(-c2ccccc2)cc(=O)[nH]1	96.8	nt	93.0	nt	nt
Cc1cc2nc(Sc3c([N+](=O)[O-])nc(C)n3Cc3ccccc3)[nH]c2cc1C	2.8*	nt	4.6*	nt	nt
CC(C)CNc1nnnc2c1sc1nc(N3CCOCC3)c3c(c12)CC(C)(C)SC3	40.9	nt	45.1	nt	nt
CC(=O)N1c2ccc([N+](=O)[O-])cc2NC(=O)CC1C (stereo not given)	93.5	nt	92.8	nt	nt
SMILES	HCT116 PTEN-null	HUVEC inhibit	bCat KO growth	Lung fibro prol	H69AR inhibit
O=C1C(Cl)=C(Nc2ccccc2O)C(=O)N1c1ccccc1	77.7	90.9	83.3	103.9	39.4*
N#Cc1ccccc1Cn1c(=O)n(Cc2ccc(C(=O)NCc3ccco3)cc2)c(=O)c2ccccc21	19.1	26.2*	20.1	53.0	11.6*
COc1ccc(-c2nc3c(n2O)CCCC3=O)cc1OC	103.0	99.1	99.3	102.1	87.1
COc1ccccc1NC(=O)N(Cc1ccco1)Cc1cc2ccc(C)c(C)c2[nH]c1=O	24.1	59.1	16.6	55.0	17.4*
C[C@]12CCC(=O)C=C1CC[C@@H]1[C@@H]2CC[C@@]2(C)[C@H]1CC[C@]2(O)C(=O)CO	96.5	91.9	75.6	102.0	67.7
C=CCNC1=C(Cl)C(=O)N(c2ccccc2Cl)C1=O	105.0	102.1	91.2	97.4	99.2
C=CCN(C(=O)c1ccccc1)c1ccc(OC)cc1	32.6	81.8	41.6	87.7	23.5*
CCOC(=O)c1ccccc1Nc1cn(C(C)=O)c2ccccc12	14.7	57.5	10.0	45.9*	23.2*
CCc1c(C)c(C#N)c2nc3ccccc3n2c1NCCN(C)C	101.5	102.7	89.5	103.7	50.5
Cc1ccccc1NC(=O)c1cc(S(=O)(=O)N2CCCCC2)cs1	86.2	101.5	95.3	105.2	101.6
CS(=O)(=O)c1nc(-c2cccs2)cc(C(F)(F)F)n1	1.3*	53.8	3.3*	13.5*	1.5*
CCn1c(=O)c(C(=O)Nc2cnccn2)c(O)c2ccccc21	nt	111.9	nt	94.2	92.3
CCOC(=O)N1CCC(NC(=O)C2CCC(CNS(=O)(=O)c3ccc(OC)cc3)CC2)CC1 (stereo not given)	95.1	73.3	92.2	nt	6.0*
O=C(CSc1nnc(-c2ccccc2)c(-c2ccccc2)n1)NCc1ccco1	53.1	66.5	44.7	89.0	20.1*
CN(C)CCCN1C(=O)C(=O)/C(=C(/O)c2ccc(S(=O)(=O)N(C)C)cc2)C1c1ccncc1 (stereo not given)	nt	95.1	nt	107.1	104.0
Cc1cccc(C)c1NC(=O)COc1ccccc1C(=O)Nc1ccc(Br)cn1	81.3	nt	63.9	nt	nt
COc1ccc(S(=O)(=O)Nc2ccccc2C(=O)NCc2ccco2)cc1Br	93.3	81.4	79.7	97.0	83.5
c1ccc(Nc2cccc(Nc3ccccc3)c2)cc1	77.1	nt	80.9	nt	nt
CCc1ccc2[nH]c(=O)c(CN(Cc3ccccc3)C(=O)Nc3ccccc3OC)cc2c1	43.9	81.9	45.0	49.2*	38.7*
CCCCC(=O)O[C@H]1CC[C@H]2[C@@H]3CCc4cc(O)ccc4[C@H]3CC[C@]12C	62.8	8.9*	53.0	84.6	1.1*
CCC(C)COC(=O)C(C#N)c1nc2ccccc2nc1N1CCCCC1 (stereo not given)	76.5	103.7	74.4	98.2	82.3
COC(=O)CCC(=O)Nc1sc(C)c(C)c1C(N)=O	100.6	84.6	100.4	98.4	18.9*
O=C(COC(=O)C1CC(O)CN1C(=O)Oc1ccccc1)c1ccc(Br)cc1 (stereo not given)	97.0	nt	88.7	nt	nt
